Screens as filed in PubChem BioAssay.
In the library only some 2.6% were active in any assay of this set; here they are far more common.
ASAP1 GAP inh – inhibitors of human ASAP1 ArfGAP activity; Q9ULH1; ASAP1-stimulated ARF1 GTP hydrolysis, GDP FP detection; inhibition, % at 16.5 µM; 360,000 tested, 0.19% active; AID 624377; in the data active means inhibition above about 25%;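 further: 0% = vehicle with enzyme and substrate and 100% = no enzyme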
Target sequence (Q9ULH1 325-724 limits assumed): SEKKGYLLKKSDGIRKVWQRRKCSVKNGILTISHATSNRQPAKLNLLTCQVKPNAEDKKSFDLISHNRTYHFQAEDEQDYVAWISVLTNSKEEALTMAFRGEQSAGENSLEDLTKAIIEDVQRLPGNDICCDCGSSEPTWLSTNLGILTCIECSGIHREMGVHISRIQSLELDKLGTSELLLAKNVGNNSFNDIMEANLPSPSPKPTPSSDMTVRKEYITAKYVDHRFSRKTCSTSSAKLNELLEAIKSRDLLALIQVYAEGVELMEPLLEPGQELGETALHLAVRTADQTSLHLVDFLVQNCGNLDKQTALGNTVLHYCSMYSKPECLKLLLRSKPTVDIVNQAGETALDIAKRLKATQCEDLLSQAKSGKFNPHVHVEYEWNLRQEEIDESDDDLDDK
SMARCA2 act – activators of SMARCA2 function; MG213 cells, MMTV-luciferase reporter, dexamethasone, overnight; activation, % at 9.1 µM; 370,000 tested, 1% active; AID 652017; in the data active means activation above about 7.8%;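 further: 0% = vehicle wells and 100% = reference activator wells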
ARFGAP1 inhibitor – inhibitors of rat ARFGAP1; Q62848; Arfgap1-stimulated ARF1 GTP hydrolysis, GDP FP detection; inhibition, % at 16.5 µM; 360,000 tested, 0.26% active;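 active means inhibition above a per-plate limit, mean inhibition of low control wells plus 3 SD, cut at about 25% in these data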;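 further: 0% = DMSO wells with enzyme and 100% = wells lacking Arfgap1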
Target sequence (Q62848 1-136 limits assumed): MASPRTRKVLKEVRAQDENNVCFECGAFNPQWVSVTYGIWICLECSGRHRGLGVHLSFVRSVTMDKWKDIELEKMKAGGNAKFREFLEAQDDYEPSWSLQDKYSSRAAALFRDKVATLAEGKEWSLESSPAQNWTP
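System: truncated rat Arfgap1 GAP domain / Medium: HEPES-based buffer, pH 7.5 / Also added: N-terminally truncated human ARF1-GTP substrate / Incubation: enzyme reaction 120 min at 25 °C after 20 min preincubation / Measured by: FP of antibody-bound GDP Alexa 633 tracer, ex 620/em 688 nm / Replicates: singlicate, each compound tested once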
esBAF inh – SWI/SNF esBAF complex inhibition. AID 602393. 350,000 tested, 2% active. mouse ES cells, Bmi1-luciferase knock-in reporter, 24 h; 100% = twice the neutral-well signal. reporter increase, % at 12.5 µM; in the data active means activation above about 40%; inconclusive means no clear call, values can overlap the other calls;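 further: 0% = median of the plate's neutral control wells and 100% = double that signal; a rise in the Bmi1 reporter signal indicates esBAF inhibition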
ASAP1 GAP conf – ASAP1 inhibition confirmed; ASAP1-stimulated Arf1 GTPase, GDP fluorescence polarization; shares compounds with ASAP1 GAP inh; AID 624431; inhibition, % at 16.5 µM; 620 tested, 37% active;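 active means mean inhibition over triplicates exceeds the hit threshold derived for the earlier primary screening run, cut at about 25% in these data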
ARFGAP1 inh conf – confirmation of rat ARFGAP1 inhibitors. shares compounds with ARFGAP1 inhibitor. ARFGAP1-stimulated ARF1 GTP hydrolysis, GDP tracer FP. inhibition, % at 16.5 µM. 890 tested, 30% active. AID 651608;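 active means average inhibition over triplicates above the hit cutoff set in the earlier primary screen, cut at about 25% in these data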;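 further: 0% = Arfgap1 plus ARF1-GTP with DMSO and 100% = wells lacking Arfgap1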
* hit, by the source's call; ? = inconclusive; / = no result given.

SMILES | ASAP1 GAP inh | SMARCA2 act | ARFGAP1 inhibitor | esBAF inh | ASAP1 GAP conf | ARFGAP1 inh conf
O=C(NCC1COc2ccccc2O1)c1cccs1 (stereo not drawn) | 0.5 | 3.5 | -3.1 | 26.6 | / | /
CC(C)NC(=O)Nc1ccc2c(c1)C(=O)N([C@H](C)CO)C[C@H](C)[C@@H](CN(C)S(=O)(=O)c1cn(C)cn1)OCCCC[C@@H](C)O2 | / | / | / | -0.1 | / | /
N#CC(=C1CCCC1)c1nc(-c2ccccc2)cs1 | 2.2 | 6.2 | -7.0 | / | / | /
O=C(N/N=C\c1cc2c(cc1[N+](=O)[O-])OCO2)c1cccs1 | 14.8 | 6.4 | -2.1 | 4.4 | / | /
COc1ccc(-c2cn(-c3cccc(C)c3)c(=O)[nH]2)cc1OC | 0.5 | 1.9 | -4.3 | 21.2 | / | /
COc1cccc(NC(=O)CN(C)C(=O)c2ccc(N3CCCCC3)c([N+](=O)[O-])c2)c1 | 25.2* | -1.4 | 7.4 | 0.2 | 4.0 | /
CCC(=O)Nc1cccc(-c2ccc(N3CCC(C)CC3)nn2)c1 | -5.7 | 3.5 | -8.4 | -57.9 | / | /
O=C(O)c1ccc(NC2=C(N3CCOCC3)C(=O)c3ccccc3C2=O)cc1 | 23.8 | -2.9 | 18.2 | / | / | /
Clc1ccc(Cn2cc(/C=N/n3cnnc3)c3ccccc32)c(Cl)c1 | 44.2* | -2.2 | 60.5* | / | 50.6* | 77.5*
O=C(O)c1cc(NN=Nc2cccc([N+](=O)[O-])c2)cc([N+](=O)[O-])c1 | 28.7* | 0.9 | 48.0* | 5.1 | 80.6* | 94.4*
COc1cc(/C=N/NC(=O)c2ccc(O)cc2)ccc1OCC(=O)Nc1cccc([N+](=O)[O-])c1 | 30.4* | 1.5 | 71.2* | 11.4 | 42.4* | 75.4*
N#Cc1ccc(-c2ccc(OCC(=O)NCC(=O)Nc3ccc(F)c(F)c3F)cc2)cc1 | 37.5* | -1.6 | 57.6* | -9.0 | 51.2* | 79.8*
O=[N+]([O-])c1ccc(C=NNC(=S)NN=Cc2ccc([N+](=O)[O-])cc2)cc1 | 74.2* | 3.4 | 24.6* | -13.2 | 164.2* | 181.6*
Cc1noc(C)c1NC(=O)N(C)C[C@@H]1OCCCC[C@H](C)Oc2ccc(NS(C)(=O)=O)cc2C(=O)N([C@@H](C)CO)C[C@H]1C | / | / | / | 3.8 | / | /
Cc1ccc(-c2csc3nnc(SCC(=O)Nc4nsc(-c5ccccc5)n4)n23)cc1 | -10.7 | -1.8 | -11.4 | -3.4 | / | /
COc1ccc(-c2cc(-c3ccc(OC)c(OC)c3)n[nH]2)c(O)c1 | 38.0* | 1.6 | 30.8* | / | 34.1* | 36.9*
CCN(CC)CCOC(=O)c1ccc(NC(=O)c2cn(-c3ccccc3)nc2-c2cccs2)cc1 | 40.0* | 2.5 | 24.7* | 34.5 | 44.3* | 60.6*
CC(=O)c1ccc(NC2=C(N3CCOCC3)C(=O)c3ccccc3C2=O)cc1 | 26.8* | -4.0 | 25.3* | 2.1 | 13.1 | 1.4
Cc1ccc(OCc2ccc(C(=O)Nc3ccc(C(N)=O)cc3)o2)c([N+](=O)[O-])c1 | 59.9* | -0.7 | 85.7* | / | 87.7* | 115.6*
COc1ccc(-c2nn(C)c3sc(C(=O)NCCN(C)C)cc23)cc1OC | 25.8* | 1.0 | 33.0* | -11.6 | 54.4* | 53.9*
CC(=O)Nc1cc(-c2ccc(N3CCN(C)CC3)cc2)cn2c(-c3ccc(S(C)(=O)=O)cc3)cnc12 | 68.9* | 0.6 | 73.7* | 8.2 | 148.5* | 141.6*
Cc1ccc(/C=N/NC(=O)CCCOc2ccc(Cl)cc2Cl)cc1[N+](=O)[O-] | 50.0* | -0.8 | 21.9 | -1.8 | 36.9* | /
CNC(=O)C[C@@H]1CC[C@H]2[C@@H](COC[C@@H](O)CN2C(=O)c2ccc3c(c2)OCO3)O1 | / | / | / | 6.2 | / | /
Cc1ccc(-c2nnc(N(C)C(=O)c3cccnc3)s2)cn1 | 25.6* | 5.8 | 0.8 | 8.2 | 9.2 | /
CC(=O)NC[C@@H]1[C@H](c2ccc(C3=CCCC3)cc2)[C@H](CO)N1C(=O)NC(C)C | / | / | / | -3.3 | / | /
SMILES | ASAP1 GAP inh | SMARCA2 act | ARFGAP1 inhibitor | esBAF inh | ASAP1 GAP conf | ARFGAP1 inh conf
COC(=O)c1ccc(NC(=O)c2ccc(NC(=O)c3ccco3)cc2)cc1 | 25.7* | -1.5 | 38.9* | 9.1 | 37.9* | 52.1*
CC(C)C#Cc1cnc2c(c1)C(=O)N([C@H](C)CO)C[C@@H](C)[C@@H](CN(C)C(=O)Cc1ccncc1)O2 | / | / | / | -2.1 | / | /
Clc1ccc2c(N/N=C/c3ccc(Br)cc3)ccnc2c1 | 50.4* | 0.1 | 69.1* | 8.7 | 65.0* | 96.5*
CNC[C@H]1OCCCC[C@H](C)Oc2ccc(NS(=O)(=O)c3ccc(C)cc3)cc2C(=O)N([C@H](C)CO)C[C@@H]1C | / | / | / | -0.7 | / | /
c1ccc(Cc2ccc(OCCn3cncn3)cc2)cc1 | 0.3 | -2.3 | 2.3 | 6.1 | / | /
O=C(CSc1ccccc1)Nc1ccc(-c2nc3ccccc3[nH]2)cc1 | 57.2* | 2.3 | 45.0* | / | 57.0* | 59.4*
O=C(Nc1ccc2c(c1)OCO2)N[C@H]1CC[C@@H](CCNC(=O)C2CC2)O[C@@H]1CO | / | / | / | -5.5 | / | /
Cc1ccc(S(=O)(=O)Nc2ccc3c(c2)C(=O)N([C@@H](C)CO)C[C@@H](C)[C@@H](CN(C)Cc2ccc(Cl)c(Cl)c2)O3)cc1 | / | / | / | 4.1 | / | /
O=C(NN=C1CCCC1)c1ccc(O)cc1 | -0.7 | -0.1 | -1.3 | 3.0 | / | /
Cc1cc(C(=O)Nc2cccc3c2O[C@@H](CN(C)Cc2ccc4c(c2)OCO4)[C@H](C)CN([C@H](C)CO)C3=O)n(C)n1 | / | / | / | 2.8 | / | /
O=[N+]([O-])c1ccc(/C=N/NC(=S)Nc2ccccc2F)o1 | 5.8 | -1.2 | -0.9 | 24.1 | / | /
O=C(O)Cn1cc(/C=C/[N+](=O)[O-])c2ccccc21 | 0.4 | 3.0 | -0.1 | / | / | /
COc1ccc2c(c1)CC/C(=C\c1ccc(OC)c(Cn3nc(C)cc3C)c1)C2=O | 46.4* | -3.8 | 29.1* | 16.5 | 55.6* | 8.4
O=C(NCc1ccncc1)C(=O)N/N=C/c1ccc(OCc2ccccc2)cc1 | 31.4* | -2.4 | 58.2* | / | 41.2* | 99.1*
O=c1[nH]c(Nc2ccccc2)cc2ccccc12 | 24.9* | 0.7 | 32.9* | / | 12.6 | -0.8
CC(=O)c1cccc(-c2ccc3c(=O)[nH]c(Nc4ccccc4)cc3c2)c1 | 53.3* | -1.0 | 29.9* | 2.3 | 39.4* | 25.7*
S=C1CCC(c2ccc(Cl)cc2)=NN1c1ccccc1 | 12.0 | -3.2 | -13.4 | -0.4 | / | /
COc1ccc(NC(=S)Nc2ccc3nsnc3c2)cc1 | 32.7* | -5.5 | 15.2 | / | 9.2 | /
CC1=[N+](C)c2ccc3ccccc3c2C1(C)C | 26.2* | -4.0 | 31.2* | / | 22.4 | 17.9
CO[C@@H]1CN(C)C(=O)c2cc(NS(=O)(=O)c3ccc(C)cc3)ccc2OC[C@H](C)NC[C@@H]1C | / | / | / | 0.9 | / | /
CCOC(=O)C1=C(CSc2nc(-c3ccccc3)ccc2C#N)OC(N)=C(C#N)C1c1ccccc1 (stereo not drawn) | 27.1* | 3.7 | 4.6 | ? | 15.5 | /
COc1cc2c3c(c1)/C(=C1/SC(NC(C)=O)=NC1=O)C(=O)N3C(C)(C)C=C2C | 4.5 | 3.4 | 4.8 | -9.0 | / | /
